Source: ChEMBL document CHEMBL4680332, “Lead optimization of 2-hydroxymethyl imidazoles as non-hydroxamate LpxC inhibitors: Discovery of TP0586532” (Bioorg Med Chem, 2021)
In brackets after ≈: the same amount, converted by molar mass.

Legend:
[1] = Inhibition of Escherichia coli LpxC using DP-3-0-(R-3-hydroxymyristoy1)-N-acetylglucosamine as substrate incubated for 120 mins by fluorescamine assay
Escherichia coli = assay: Antibacterial activity against Escherichia coli ATCC 25922 by CLSI based broth microdilution method; format: functional
Summary of the method: (§1)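 Broth microdilution MIC per CLSI method; E. coli ATCC 25922 and K. pneumoniae ATCC 13883.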

Klebsiella pneumoniae [2] = assay: Antibacterial activity against Klebsiella pneumonia ATCC 13883 by CLSI based broth microdilution method; format: functional; summary of the method: as §1
[3] = Protein binding in human serum at 1 ug/ml incubated for 4 hrs by LC-MS/MS analysis; format: ADME, cell-free; conditions: at 1 µg/mL, read-out: PB (converted)
Summary of the method: (§2)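 Equilibrium dialysis at 1 µg/mL final in pooled male ICR mouse serum or human volunteer serum (no anticoagulant). Dialyzed against 50 mM sodium phosphate buffer at 37 °C for 4 h (5% CO2, MWCO 12000–14000). Compound on each side measured by LC-MS/MS; binding % = (Cs−Cb)/Cs×100.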

[4] = Protein binding in ICR mouse serum at 1 ug/ml incubated for 4 hrs by LC-MS/MS analysis; format: ADME, cell-free; conditions: at 1 µg/mL, read-out: PB (converted); summary of the method: as §2
Klebsiella pneumoniae [5] = assay: In vivo antibacterial activity against Klebsiella pneumonia 4102 infected in ICR mouse assessed as mouse survival rate at 25 mg/kg, sc administered once after 1 hr of infection and observed for 7 days relative to control; format: functional; conditions: time 7 day
Summary of the method: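 Four-week-old male ICR mice given K. pneumoniae 4102 intraperitoneally (3.8–5.5 × 10^6 CFU/mouse) in 0.5 mL suspension with 3w/v% mucin. Compound in 10w/v% HP-β-CD, single subcutaneous dose 1 h post-inoculation (n = 6). Survival followed for 7 days.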

Klebsiella pneumoniae [6] = assay: In vivo antibacterial activity against Klebsiella pneumonia ATCC BAA-2343 infected in ICR mouse assessed as reduction in bacterial burden in lung at 50 mg/kg, sc administered after 2 hrs of infection and measured after 26 hrs of infection; format: functional; conditions: time 24 hrs
Summary of the method: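 Female ICR mice (5 weeks) made neutropenic with cyclophosphamide ip, 150 and 100 mg/kg at days −4 and −1. Intranasal inoculation with 1.5–1.9 × 10^6 CFU. Compound in 10w/v% HP-β-CD given sc 2 h post-infection (n = 5). Lung viable counts at 2 h (control) and 26 h; mean log change versus start of therapy.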

[7] = Toxicity in iv dosed ICR mouse assessed as maximum tolerated dose; format: organism-based; conditions: in vivo
Summary of the method: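 Exploratory MTD study in male ICR mice (n = 2): a single intravenous tail-vein injection at dose levels of up to 200 mg/kg.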

[8] = Cardiotoxicity in iv dosed Hartley guinea pig assessed as increase in QT prolongation measured after 30 mins; format: toxicity, organism-based, Cavia porcellus; conditions: in vivo, 0.5 h
Summary of the method: (§3)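 Guinea pigs (6–7 weeks) anesthetized with pentobarbital 60 mg/kg ip, then infused iv at 8 mg/kg/h; ventilated at 15 mL/kg, 60/min. Vehicle (11w/v% SBE-β-CD, pH4) or compound infused via jugular vein for 30 min. Carotid arterial pressure and ECG recorded; QT corrected by Bazett. Heart rate, QTc, SBP and DBP expressed as change from baseline.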

[9] = Cardiotoxicity in iv dosed Hartley guinea pig assessed as decrease in heart rate measured after 30 mins; format: toxicity, organism-based, Cavia porcellus; conditions: in vivo, 0.5 h; summary of the method: as §3
[10] = Cardiotoxicity in iv dosed Hartley guinea pig assessed as decrease in blood pressure measured after 30 mins; format: toxicity, organism-based, Cavia porcellus; conditions: in vivo, 0.5 h; summary of the method: as §3
[11] = Plasma concentration in Hartley guinea pig at 135 mg/kg, iv measured after 30 mins by LC-MS/MS analysis; format: ADME, organism-based, Cavia porcellus
Summary of the method: (§4)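 Anesthetized guinea pigs received a 30-min iv infusion. Blood was taken at the end of infusion and centrifuged, and plasma concentration (C30min) was measured by LC-MS/MS.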

[12] = Free plasma concentration in Hartley guinea pig serum assessed as fraction unbound at 135 mg/kg, iv measured after 30 mins by LC-MS/MS analysis; format: ADME, organism-based, Cavia porcellus; conditions: in vivo, 0.5 h
Summary of the method: (§5)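 Unbound plasma concentration at end of 30-min iv infusion in anesthetized guinea pigs: LC-MS/MS plasma C30min multiplied by fraction unbound, with plasma fu assumed equal to serum fu (equilibrium dialysis, 500 µg/mL in guinea pig serum).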

[13] = Plasma concentration in Hartley guinea pig at 60 mg/kg, iv measured after 30 mins by LC-MS/MS analysis; format: ADME, organism-based, Cavia porcellus; summary of the method: as §4
[14] = Free plasma concentration in Hartley guinea pig serum assessed as fraction unbound at 60 mg/kg, iv measured after 30 mins by LC-MS/MS analysis; format: ADME, organism-based, Cavia porcellus; conditions: in vivo, 0.5 h; summary of the method: as §5
[15] = Cardiotoxicity in Hartley guinea pig assessed as decrease in blood pressure at 150 mg/kg, iv measured after 30 mins; format: toxicity, organism-based, Cavia porcellus; conditions: in vivo, 0.5 h; summary of the method: as §3
[16] = target: Voltage-gated inwardly rectifying potassium channel KCNH2 (Homo sapiens, UniProt Q12809); assay: Inhibition of human ERG expressed in CHO cells by whole cell Q-patch clamp assay; format: cell-based
[17] = Genotoxicity in mouse lymphoma cell; format: toxicity; conditions: lymphoma cell line
[18] = Toxicity in iv dosed cynomolgus monkey assessed as maximum tolerated dose administered for 14 days; format: organism-based, Macaca fascicularis; conditions: in vivo, time 14 day
Summary of the method: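 Three-year-old female cynomolgus monkeys were dosed intravenously for 14 days as a 30-min infusion via the saphenous vein. MTD was assessed under repeated dosing.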

[19] = Toxicity in iv dosed Sprague-Dawley rat assessed as maximum tolerated dose administered for 4 days; format: organism-based; conditions: in vivo, time 4 day
Summary of the method: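 Six-week-old male and female Sprague Dawley rats received intravenous bolus doses via the tail vein for 4 days. MTD was assessed under repeated dosing.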

[20] = Plasma concentration in Hartley guinea pig at 150 mg/kg, iv measured after 30 mins by LC-MS/MS analysis; format: ADME, organism-based, Cavia porcellus; summary of the method: as §4
[21] = Free plasma concentration in Hartley guinea pig serum assessed as fraction unbound at 150 mg/kg, iv measured after 30 mins by LC-MS/MS analysis; format: ADME, organism-based, Cavia porcellus; conditions: in vivo, 0.5 h; summary of the method: as §5
[22] = Plasma concentration in Hartley guinea pig at 180 mg/kg, iv measured after 30 mins by LC-MS/MS analysis; format: ADME, organism-based, Cavia porcellus; summary of the method: as §4
[23] = Free plasma concentration in Hartley guinea pig serum assessed as fraction unbound at 180 mg/kg, iv measured after 30 mins by LC-MS/MS analysis; format: ADME, organism-based, Cavia porcellus; conditions: in vivo, 0.5 h; summary of the method: as §5
[24] = in the assay text read “LCMS assay” for “fluorescamine assay”

Voltage-gated inwardly rectifying potassium channel KCNH2, sequence (Q12809 whole entry): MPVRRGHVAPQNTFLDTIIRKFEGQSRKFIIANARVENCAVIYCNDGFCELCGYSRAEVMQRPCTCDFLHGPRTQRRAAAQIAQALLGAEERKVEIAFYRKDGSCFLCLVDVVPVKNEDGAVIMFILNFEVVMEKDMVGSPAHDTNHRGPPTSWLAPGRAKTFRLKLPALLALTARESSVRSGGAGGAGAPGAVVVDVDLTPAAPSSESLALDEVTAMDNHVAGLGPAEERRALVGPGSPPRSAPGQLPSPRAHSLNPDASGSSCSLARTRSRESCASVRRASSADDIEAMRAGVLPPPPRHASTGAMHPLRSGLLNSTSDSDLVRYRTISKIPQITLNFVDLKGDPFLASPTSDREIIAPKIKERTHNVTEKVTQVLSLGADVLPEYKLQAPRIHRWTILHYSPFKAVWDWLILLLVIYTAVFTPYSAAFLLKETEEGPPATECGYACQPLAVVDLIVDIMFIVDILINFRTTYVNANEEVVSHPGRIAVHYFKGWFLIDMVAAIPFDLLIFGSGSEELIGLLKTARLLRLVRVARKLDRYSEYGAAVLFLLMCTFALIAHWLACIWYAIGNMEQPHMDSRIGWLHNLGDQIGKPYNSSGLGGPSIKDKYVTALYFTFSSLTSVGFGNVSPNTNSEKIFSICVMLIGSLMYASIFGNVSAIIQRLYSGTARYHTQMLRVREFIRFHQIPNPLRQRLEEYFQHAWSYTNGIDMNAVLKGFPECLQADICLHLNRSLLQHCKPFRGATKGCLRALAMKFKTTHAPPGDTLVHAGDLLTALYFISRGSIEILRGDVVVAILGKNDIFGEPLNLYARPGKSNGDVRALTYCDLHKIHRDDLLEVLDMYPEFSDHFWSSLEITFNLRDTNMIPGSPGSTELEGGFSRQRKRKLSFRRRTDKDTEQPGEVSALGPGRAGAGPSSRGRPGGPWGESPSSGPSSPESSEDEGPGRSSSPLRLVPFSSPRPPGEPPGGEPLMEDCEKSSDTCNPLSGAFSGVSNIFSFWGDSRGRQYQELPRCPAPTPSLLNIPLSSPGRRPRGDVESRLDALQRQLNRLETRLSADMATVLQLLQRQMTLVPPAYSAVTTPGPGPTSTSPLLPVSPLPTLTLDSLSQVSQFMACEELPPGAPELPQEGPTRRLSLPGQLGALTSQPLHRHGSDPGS

Row | Structure (SMILES) | IC50 [1, 24] [µM] | MIC (Escherichia coli) [µg/mL] | MIC (Klebsiella pneumoniae [2]) [µg/mL] | fraction unbound at 4 h, 1 ug/ml [3] | fraction unbound at 4 h, 1 ug/ml [4] | IC50 [1] [µM] | Activity (Klebsiella pneumoniae [6]) [log10CFU] | MTD [7] [mg/kg] | further results
1 | C[C@H](O)c1nccn1Cc1cc(-c2ccc(C#CC34CC(N)(C3)C4)cc2)on1 | 0.049 | 0.25 (≈ 0.668 µM) | 0.5 (≈ 1.34 µM) | 0.027 | 0.034 |  |  |  | Activity (Klebsiella pneumoniae [5]): 0%
2 | C[C@H](O)c1nccn1Cc1cc(-c2ccc(C#C[C@H]3C[C@H](O)C3)cc2)on1 |  | 0.12 (≈ 0.33 µM) | 0.25 (≈ 0.688 µM) | 0.017 | 0.035 | 0.015 |  |  | Activity (Klebsiella pneumoniae [5]): 0%
3 | C[C@H](O)c1nccn1Cc1cc(-c2ccc(C#CCCCO)cc2)on1 |  | 1 (≈ 2.85 µM) | 2 (≈ 5.69 µM) | 0.031 | 0.049 | 0.051 |  |  | 
4 | C[C@H](O)CN1C[C@@H]2[C@@H](C#Cc3ccc(-c4cc([C@@H](CN)n5ccnc5[C@H](C)O)no4)cc3)[C@@H]2C1 |  | 1 (≈ 2.17 µM) | 4 (≈ 8.67 µM) | 0.212 | 0.151 |  | -1.19 | ≥ 200 | Activity [8]: Toxic; Activity [9]: Toxic; Activity [10]: Toxic; concentration at 0.5 h [11]: 132 µg/mL; Cp(f) [12]: 36 µg/mL
5 | C[C@H](O)c1nccn1Cc1cc(C#Cc2ccc(CCCO)cc2)on1 |  | 0.5 (≈ 1.42 µM) | 2 (≈ 5.69 µM) | < 0.005 | < 0.005 | 0.031 |  |  | 
6 | C[C@H](O)c1nccn1[C@H](CN)c1cc(-c2ccc(C#CC3(N)CC3)cc2)on1 | 0.282 | 2 (≈ 5.3 µM) | 8 (≈ 21.2 µM) |  |  |  |  |  | 
7 | C[C@H](O)c1nccn1[C@H](CN)c1cc(-c2ccc(C#C[C@H]3C[C@H](O)C3)cc2)on1 | < 0.037 | 0.25 (≈ 0.637 µM) | 1 (≈ 2.55 µM) | 0.074 | 0.07 |  | -1.99 | ≥ 200 | Activity [8]: Toxic; Activity [9]: Toxic; Activity [10]: Toxic; concentration at 0.5 h [13]: 90.7 µg/mL; Cp(f) [14]: 15.6 µg/mL
8 | C[C@H](O)c1nccn1Cc1cc(C#Cc2ccc(OC3CN(CCCO)C3)cc2)on1 |  | 2 (≈ 4.73 µM) | 8 (≈ 18.9 µM) | 0.261 | 0.165 | 0.378 |  |  | 
9 | COCCN1CCN(c2ccc(C#Cc3cc(Cn4ccnc4[C@H](C)O)no3)cc2)CC1 |  | 0.25 (≈ 0.574 µM) | 0.5 (≈ 1.15 µM) | 0.09 | 0.083 | 0.071 |  |  | 
10 | C[C@H](O)c1nccn1Cc1cc(-c2ccc(C#C[C@@H]3[C@H]4CN(C=O)C[C@@H]34)cc2)on1 |  | 1 (≈ 2.48 µM) | 2 (≈ 4.97 µM) | 0.095 | 0.09 | 0.039 | -2.84 | 100 | 
11 | C[C@H](O)c1nccn1Cc1cc(-c2ccc(C#CC3(N)CC3)cc2)no1 | 0.193 | 1 (≈ 2.87 µM) | 4 (≈ 11.5 µM) | 0.115 | 0.15 |  |  |  | 
12 | COCC(O)CN1C[C@@H]2[C@@H](C#Cc3ccc(-c4cc(Cn5ccnc5[C@H](C)O)on4)cc3)[C@@H]2C1 (mixture of isomers) |  | 0.5 | 0.5 | 0.076 | 0.077 | 0.097 |  |  | Activity (Klebsiella pneumoniae [5]): 17%
13 | C[C@H](O)c1nccn1Cc1cc(-c2ccc(C#CC3(N)CC3)cc2)on1 | 0.046 | 0.5 (≈ 1.44 µM) | 1 (≈ 2.87 µM) | 0.07 | 0.099 |  |  |  | Activity (Klebsiella pneumoniae [5]): 67%
14 | C[C@H](O)c1nccn1Cc1cc(-c2ccc(C#C[C@@H]3[C@H]4CN(CCCC(=O)O)C[C@@H]34)cc2)on1 |  | 2 (≈ 4.34 µM) | 4 (≈ 8.69 µM) | 0.223 | 0.241 | 0.101 | -1.63 | ≥ 200 | Activity [8]: Non-Toxic; Activity [9]: Non-Toxic; Activity [15]: Non-Toxic; IC50 [16]: > 1000 µM; Activity [17]: Non-Toxic; MTD at 336 h [18]: > 400 mg/kg; MTD at 96 h [19]: 400 mg/kg; concentration at 0.5 h [20]: 378 µg/mL; Cp(f) [21]: 87.3 µg/mL
15 | C[C@H](O)c1nccn1Cc1cc(-c2ccc(C#CC34CC(N)(C3)C4)cc2)no1 | 0.065 | 0.5 (≈ 1.34 µM) | 2 (≈ 5.34 µM) | 0.035 | 0.069 |  |  |  | 
16 | C[C@H](O)c1nccn1[C@H](CN)c1cc(-c2ccc(C#C[C@@H]3[C@H]4CN(CCCC(=O)O)C[C@@H]34)cc2)on1 |  | 4 (≈ 8.17 µM) | 16 (≈ 32.7 µM) |  |  |  |  |  | 
17 | C[C@H](O)c1nccn1[C@H](CN)c1cc(-c2ccc(C#CC34CC(N)(C3)C4)cc2)on1 | 0.279 | 0.5 (≈ 1.24 µM) | 2 (≈ 4.96 µM) | 0.103 | 0.084 |  | -2.48 | 100 | 
18 | COCC(O)CN1C[C@@H]2[C@@H](C#Cc3ccc(-c4cc(Cn5ccnc5[C@H](C)O)no4)cc3)[C@@H]2C1 (mixture of isomers) |  | 0.5 | 0.5 | 0.065 | 0.082 | 0.071 |  |  | Activity (Klebsiella pneumoniae [5]): 33%
19 | C[C@H](O)c1nccn1[C@H](CN)c1cc(-c2ccc(C#C[C@@H]3[C@H]4CN(C=O)C[C@@H]34)cc2)on1 |  | 1 (≈ 2.32 µM) | 2 (≈ 4.64 µM) | 0.275 | 0.18 |  | -2.47 | ≥ 200 | Activity [8]: Toxic; Activity [9]: Toxic; Activity [10]: Toxic; concentration at 0.5 h [22]: 233 µg/mL; Cp(f) [23]: 59.4 µg/mL
